Compound activity from PubChem BioAssay.
A selection: hits, their analogues and other compounds. The true share with any hit is near 6.8%.
HER2 expr 66K – inhibitors of Her2 protein expression, primary screen, SKBR-3 cells, AlphaScreen, 66K library. Receptor tyrosine-protein kinase erbB-2 (Homo sapiens), P04626. SKBR-3 HER2 protein level, 18-24 h; stronger effect = lower value. HER2 level % of control, % at 10 µM. hit rate 0.69% among 65,000. AID 645, 2007;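 active means HER2 level under 5% of the carrier-only control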;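 further: 100% = DMSO carrier and 0% = 500 nM PU-H71 HSP90 inhibitor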
M1 antagonist – antagonists of rat M1 muscarinic receptor; Muscarinic acetylcholine receptor M1 (Rattus norvegicus), P08482; CHO-M1 cells, Fluo-4 calcium, ACh EC80 antagonist mode; stronger effect = lower value; B-score at 10 µM; hit rate 3.4% among 64,000;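 active means calcium fluorescence response, raw or row-and-column corrected B-score, differing from the plate sample mean either way at a set confidence level, mostly lower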
Target sequence (P08482 whole entry, looked up): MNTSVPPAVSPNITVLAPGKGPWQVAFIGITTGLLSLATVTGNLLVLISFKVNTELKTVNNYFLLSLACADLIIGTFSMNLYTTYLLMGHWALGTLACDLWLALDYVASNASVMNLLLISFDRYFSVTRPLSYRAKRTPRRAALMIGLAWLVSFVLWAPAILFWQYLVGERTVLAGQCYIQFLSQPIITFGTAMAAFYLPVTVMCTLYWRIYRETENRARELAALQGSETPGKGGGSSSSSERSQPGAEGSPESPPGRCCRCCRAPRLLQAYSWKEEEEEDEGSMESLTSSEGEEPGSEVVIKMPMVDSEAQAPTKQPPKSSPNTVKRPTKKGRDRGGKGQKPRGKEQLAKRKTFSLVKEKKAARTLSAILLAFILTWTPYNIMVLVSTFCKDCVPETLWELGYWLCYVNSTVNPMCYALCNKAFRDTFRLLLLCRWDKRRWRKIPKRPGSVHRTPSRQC
HEK293 NFkB inh – inhibitors of PMA/ionomycin-induced NF-kB reporter, primary screen, antigen receptor NF-kB inhibitor project, cell-based, HEK-293 luciferase reporter, luminescence; inhibition, % at 3 µM; hit rate 0.21% among 62,000; HEK-293 NF-kB luciferase reporter; AID 465, 2006;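 active means inhibition above the mean of all tested compounds plus 3 SD, cut at about 40% in these data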;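 further: 0% = stimulated DMSO wells and 100% = 10 µM reference inhibitor 5653914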
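Reagent: PMA plus ionomycin mix as NF-kB-activating stimulus. Assay system: NF-kB luciferase reporter HEK-293 cells. Technique: luminescence from luciferase substrate reagent. Incubation: 1 h compound pre-incubation, 16 h PMA/ionomycin at 37 °C. Benchmarks: DMSO only as uninhibited control, 10 µM reference inhibitor as full inhibition. Repeats: tested once.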
MKP-1 inh – MKP-1 phosphatase inhibitors, primary screen, biochemical, in vitro | AID 374, 2006 | recombinant MKP-1, OMFP hydrolysis fluorescence | inhibition, %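 (compounds tested at a single concentration somewhere between 10 and 100 µM)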 | hit rate 0.15% among 65,000 | Dual specificity protein phosphatase 1 (Homo sapiens), P28562;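 active means inhibition above about 50%, limit read from the data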;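 further: 0% = DMSO max control wells and 100% = wells with enzyme stopped by NaOH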
M1 agonist – M1 muscarinic receptor agonists, primary screen, CHO-M1 cells, Fluo-4 calcium, agonist mode; B-score at 10 µM; Muscarinic acetylcholine receptor M1; hit rate 3% among 64,000; Fluo-4 calcium fluorescence; stronger effect = higher value;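 active means fluorescence rise, raw or as B-score row- and column-corrected plate score, outside the 99.7% band of its plate's samples, either direction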
Cdc25B inh – inhibitors of Cdc25B phosphatase catalytic domain, primary screen, biochemical, OMFP fluorescence; M-phase inducer phosphatase 2 (Homo sapiens), P30305; recombinant Cdc25B, OMFP fluorescence Ex485/Em525; inhibition, %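 (compounds tested at 10 µM final in the well)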; hit rate 0.1% among 65,000; AID 368, 2006; in the data active means inhibition above about 50%
M1 antag confirm – rat M1 muscarinic receptor antagonists, confirmation, CHO cells, Fluo-4 calcium, duplicate; shares compounds with M1 antagonist; ACh EC80 antagonism; stronger effect = lower value; calcium response (max-min fluorescence) at 10 µM; hit rate 43% among 1,700;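 active means calcium response below the same-plate mean of wells given acetylcholine alone at its 80%-effect dose, minus 3 SD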;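 further: raw fluorescence intensity difference in arbitrary instrument units and not normalized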
mGluR4 antag – human mGluR4 response to M1 antagonist hits, M1 allosteric modulator project, cell-based, antagonist mode, secondary assay 1. shares compounds with M1 antagonist. CHO-mGluR4 calcium flux, Fluo-4 fluorescence, glutamate EC80; stronger effect = lower value. fluorescence response (max-min) at 10 µM. hit rate 0.9% among 1,700. AID 678, 2007;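 active means fluorescence response below the plate's average for near-maximal glutamate wells, less 3 SD of those wells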;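 further: raw unnormalized fluorescence span taken in the window right after glutamate addition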
The depositor's hits bear a star; nt = not tested or not shown.

SMILES	HER2 expr 66K	M1 antagonist	HEK293 NFkB inh	MKP-1 inh	M1 agonist	Cdc25B inh	M1 antag confirm	mGluR4 antag
Cn1c(-c2cccc(Br)c2)cnc1NCc1cccnc1	95.9	-6.92*	14.0	-21.2	-0.0229	-6.5	40.2*	166
CCOC(=O)c1ccc(S(=O)(=O)n2c(CN3CCCCC3)nc3ccccc32)cc1	87.2	-0.46	11.5	-2.4	0.28	-2.3	nt	nt
Cc1ccc(S(=O)(=O)N(C)CC(=O)NC2CC(C)(C)NC(C)(C)C2)cc1	87.6	0.0685	11.7	-5.5	-0.224	3.7	nt	nt
COC(=O)c1ccccc1NC(=O)CN1CCN(C23CC4CC(CC(C4)C2)C3)CC1	109.0	-10.7*	-1.2	-13.4	-0.0402	-5.9	393*	229
CCCS(=O)(=O)N1CCCC(C(=O)N2CCN(c3ccccn3)CC2)C1 (configuration not stated)	105.3	-2.57*	5.3	-4.9	0.0381	7.0	525	191
CCOC(=O)Nc1ccc2c(c1)N(C(=O)CCN(C)C)c1ccccc1S2	37.9	-10.3*	4.8	4.4	-0.095	-6.1	21.9*	251
C=CCNc1nc(N2CCCC2)nc2ccccc12	104.0	-3.43*	24.9	-11.8	-0.833	-10.1	581	265
COC(=O)c1ccccc1NC(=O)CN1CCC(n2nnc3cc(F)ccc32)CC1	77.3	-4.62*	6.7	4.8	0.0976	12.7	594	232
COc1cccc(-c2cnc(NCc3cc(Cl)ccc3O)n2C)c1	108.9	-5.05*	12.4	7.9	-1.53	-11.9	359*	185
CCOc1ccccc1NC(=O)CN(c1ccc(C)cc1)S(=O)(=O)c1c(C)n[nH]c1C	104.7	-2.39*	20.8	30.9	-1.18	-1.7	530	242
COc1ccc(C2C(C(C)=O)=C(O)C(=O)N2CCN(C)C)cc1OC (configuration not stated)	114.2	-0.348	-6.8	4.7	0.147	-10.6	nt	nt
C=CCN1C(=Nc2cccnc2)SCC1(O)c1ccc(C)cc1 (configuration not stated)	35.8	-2.19*	1.0	0.3	2.04	-14.0	478*	203
COc1ccc(C)cc1N(C(=O)CNC(=O)c1ccco1)C(C(=O)NC1CCCC1)c1cccnc1 (configuration not stated)	86.8	0.135	20.9	-8.5	-0.0542	-1.5	nt	nt
O=C(CC1Oc2ccccc2NC1=O)NC1CC1 (configuration not stated)	106.0	-3.87*	13.9	1.9	0.384	-11.2	552	196
CCOc1ccc(-c2nnn(CC(=O)Nc3cc(OC)ccc3OC)n2)cc1OCC	89.9	-0.441	15.2	25.1	-0.239	5.6	nt	nt
O=C(C1CCC(CNc2c(N3CCCCC3)c(=O)c2=O)CC1)N1CCN(c2ccccn2)CC1 (configuration not stated)	101.0	-0.123	6.6	0.2	0.061	-6.7	nt	nt
COc1ccc(CCN2C(=O)CC(Sc3ncccc3C(=O)O)C2=O)cc1OC (configuration not stated)	75.2	-2.39*	-2.2	-6.0	0.37	-4.4	716	180
O=C(CN1CCOCC1)OCCCC1CCCCC1	112.2	-3.94*	9.6	6.4	-0.904	3.6	517	194
COc1ccc(OC)c2sc(N3CCCCC3)nc12	87.2	-4.17*	-11.5	8.3	-0.331	-9.1	386*	252
CCN(CC)C(=O)COc1ccc(-c2nnc(N3CCCCC3)c3ccccc23)cc1	97.8	-2.91*	20.7	7.3	-0.329	-13.7	531*	181
Cc1ccc(C)n1-c1ccc(-c2nnco2)cc1	90.0	0.0751	9.0	12.6	-0.427	2.6	nt	nt
C=CCC(O)(CCN1CCCCC1)c1ccccc1 (configuration not stated)	119.9	-8.04*	7.0	0.0	0.416	-7.6	97.4*	230
CCN1CCN(c2ccc(NC(=O)COc3ccccc3Cl)cc2)CC1	98.0	-8.96*	6.0	1.7	0.00174	2.1	322*	168
CS(=O)CSc1nc2c(cc1C#N)CCCC2 (configuration not stated)	78.4	-9.31*	-8.0	5.1	-0.198	-9.4	260*	203
CCOc1ccc(NC(=O)CN(c2ccc(OC)cc2)S(C)(=O)=O)cc1	84.0	-3.54*	-18.0	17.7	-0.694	-0.9	612	241
SMILES	HER2 expr 66K	M1 antagonist	HEK293 NFkB inh	MKP-1 inh	M1 agonist	Cdc25B inh	M1 antag confirm	mGluR4 antag
CCCCOc1ccc(C(=O)Nc2ccc(N3CCN(C)CC3)cc2)cc1	71.0	-2.39	-0.5	12.7	-0.314	0.2	nt	nt
COc1ccc(CNC(=O)C2CCCN(S(=O)(=O)c3c(C)nn(C)c3C)C2)cc1 (configuration not stated)	74.9	0.499	6.1	0.0	0.0626	-11.9	nt	nt
CC(=O)c1ccccc1OCC(O)CN1CCN(C(c2ccccc2)c2ccccc2)CC1 (configuration not stated)	40.2	-7.91*	4.0	-11.9	1.22	-25.2	133*	231
CCCCSc1nc2c(cc1C#N)CCC2	90.2	-0.103	14.3	-6.0	0.575	-9.9	nt	nt
O=C(Nc1ccc(Cl)cc1)N1CCSCC1	56.9	-2.29*	3.8	-6.7	-0.0287	-6.2	554	213
COc1ccc(C(C(=O)OCCN(C)C)c2ccccc2)cc1 (configuration not stated)	95.0	-5.85*	23.9	1.9	0.491	-14.4	232*	259
Cc1nnc(NC(=O)CSc2cn(CCNC(=O)c3ccccc3)c3ccccc23)s1	87.9	0.141	0.7	-6.4	1.01	-15.4	nt	nt
CC(=O)NC1(C(F)(F)F)C(=O)Nc2c1c(=O)n(C)c(=O)n2C (configuration not stated)	95.2	0.223	nt	-19.9	0.263	18.9	nt	nt
CCOC(=O)c1[nH]c(C)c(C(=O)OCC)c1C	98.4	0.135	5.8	3.7	0.0367	0.2	nt	nt
O=C(NCc1nnc(SCC(=O)N2CCCC2)o1)c1ccccc1F	117.3	-1.12	14.6	5.9	-0.498	-7.7	nt	nt
COc1ccc(Cl)cc1NC(=O)CSc1nc(N2CCCCC2)nc(N2CCCCC2)n1	85.3	0.444	-3.4	-10.5	0.104	0.6	nt	nt
CCN(CC)Cc1cc(CC(C(N)=O)C(N)=O)ccc1OC	130.0	-2.49*	11.8	-15.9	1.07	-10.9	672	224
CC(C)(C)N(Cc1ccccc1)C(=O)c1ccc2c(c1)OCCO2	86.1	-1.79*	7.9	-13.0	0.0592	-1.1	483	204
Cc1cc(-c2nnc3sc(C4CCCCC4)nn23)n[nH]1	172.9	-0.135*	3.8	4.4	-0.0752	0.3	518	214
